Our source for the GI50, MTD and Activity values is ChEMBL document CHEMBL1811760, “Structure-activity relationships of C-17-substituted estratriene-3-O-sulfamates as anticancer agents” (J Med Chem, 2011).

In data set [1] the test system is DU-145. The experiment in a line: Antiproliferative activity against human DU145 cells after 96 hrs by WST1 assay. Type of data set: functional. Conditions: DU-145, 96 h. In short, it runs like this: (§1)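 Cells were grown in RPMI-1640 with 10% FBS at 37 °C in 5% CO2, then seeded at 5000 cells/well. They were exposed to compound at 10^-9–10^-4 M or vehicle for 96 h. Live cells were read by WST-1 and expressed as percent of mean control, from which GI50 was calculated. Runs were done in triplicate.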

The test system of data set [2] is MDA-MB-231. The experiment in a line: Antiproliferative activity against estrogen-negative human MDA-MB-231 cells after 96 hrs by WST1 assay. Conditions: MDA-MB-231, 96 h. Type of data set: functional. The method in brief:
as §1

Data set [3] concerns HOP-62. In words: Growth inhibition of human HOP62 cells. Type of data set: functional.
Data set [4] relates to HCT-116. The experiment in a line: Growth inhibition of human HCT116 cells. Type of data set: functional.
Data set [5] deals with SF-539. In words: Growth inhibition of human SF539 cells. It is filed as functional.
The subject of data set [6] is UACC-62. In words: Growth inhibition of human UACC62 cells. Type of data set: functional.
For data set [7], the system named is OVCAR-3. The experiment in a line: Growth inhibition of human OVCAR3 cells. Type of data set: functional.
The test system of data set [8] is SN12C. The experiment in a line: Growth inhibition of human SN12C cells. It is filed as functional.
The nature of data set [9]: Growth inhibition of human NCI60 cells. Type of data set: functional.
Data set [10] in a line: Toxicity in ip dosed athymic nude mouse administered as single dose. It is filed as organism-based. Conditions: in vivo. The method in brief: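 Preliminary toxicology run at the NCI in female athymic nude mice. Each mouse received a single ip dose, at doses up to 400 mg/kg. The compound was formulated in 10% DMSO in saline/Tween 80.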
Data set [11] has as its system MCF7. In words: Antiproliferative activity against estrogen-positive human MCF7 cells. It is filed as functional.
In data set [12] the test system is Mus musculus. The experiment in a line: Antiangiogenic activity in Matrigel plug implanted C57BL/6J mouse assessed as inhibition of bFGF-induced angiogenesis at 10 mg/kg, po administered 24 hrs after implantation for 4 days measured by FITC-conjugated dextran staining based fluorimetry. The arrangement: dose 10 mg/kg. It is filed as functional, organism-based. The method in brief: (§2)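 Female C57BL/6J mice (6–8 weeks) were injected subcutaneously in the flanks with 0.5 mL ice-cold Matrigel plus 500 ng bFGF. Oral dosing in vehicle (10% THF, 90% PG) ran daily for 4 days, starting 24 h after Matrigel. Groups had five mice. FITC-dextran (0.1 mL of 0.25 mg/mL) was given iv and mice killed 20 min later. Plugs were digested in Dispase 16 h at 37 °C, and supernatant fluorescence read at ex 480/em 520 nm against a FITC-dextran standard curve.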

Data set [13] deals with Mus musculus. The experiment in a line: Antiangiogenic activity in Matrigel plug implanted C57BL/6J mouse assessed as inhibition of bFGF-induced angiogenesis at 20 mg/kg, po administered 24 hrs after implantation for 4 days measured by FITC-conjugated dextran staining based fluorimetry. The arrangement: dose 20 mg/kg. Type of data set: functional, organism-based. The method in brief: as §2

Activity calls are given as the source filed them. The rule behind the calls is not given here.

As to `CCc1cc2c(cc1OS(N)(=O)=O)CC[C@@H]1[C@@H]2CC[C@]2(C)[C@@H](CO)CC[C@@H]12`, the 50% growth inhibitory concentration (GI50) in data set [1] is 100 nM; in [2], 110 nM; in [3] it was below 10 nM; in data set [4], below 10 nM; in data set [5], below 10 nM; in data set [6], below 10 nM. The GI50 in [7] was below 10 nM; in [8], below 10 nM; in data set [9], 18 nM. In data set [10], this compound had an MTD of 400 mg/kg.

Consider `CCc1cc2c(cc1OS(N)(=O)=O)CC[C@@H]1[C@@H]2CC[C@]2(C)[C@@H](C(C)=O)CC[C@@H]12`, for which the 50% growth inhibitory concentration (GI50) in data set [1] is 62 nM; in data set [2] it was 19 nM; in [11], 26 nM; in data set [3], below 10 nM; in data set [4], below 10 nM; in [5] it was below 10 nM. The GI50 is below 10 nM in data set [6], below 10 nM in [7], below 10 nM in data set [8] and 15 nM in data set [9]. For the same compound, the result in data set [12] and in data set [13] was Active.
